ChEMBL document CHEMBL1944511, “Bakuchiol derivatives as novel and potent cytotoxic agents: a report” (Eur J Med Chem, 2012)

Columns and labels:
Type in all cases: functional
MCF7 [1] = experiment: Growth inhibition of human MCF7 cells at 50 uM after 48 hrs by sulpharhodamine B assay; conditions: MCF7, 48 h, read-out: GI
Method in brief: (§1)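 This is the SRB protein-stain assay on adherent cells in RPMI-1640/MEM with 10% FCS. Each compound in DMSO (vehicle <0.2%) was applied at a single fixed concentration for 48 h. Cells were fixed with TCA and stained with SRB, and the dye was solubilised in Tris and read at 570/620 nm. Percent growth inhibition is relative to vehicle-treated controls, reported as mean ± SD of three experiments run in triplicate.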

IMR-32 [2] = experiment: Growth inhibition of human IMR32 cells at 50 uM after 48 hrs by sulpharhodamine B assay; conditions: IMR-32, 48 h, read-out: GI; method in brief: as §1
PC-3 [3] = experiment: Growth inhibition of human PC3 cells at 50 uM after 48 hrs by sulpharhodamine B assay; conditions: PC-3, 48 h, read-out: GI
Method in brief: (§2)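 Cells grown in RPMI-1640/MEM with 10% FCS, penicillin/streptomycin, 37 °C, 5% CO2. Seeded in 96-well plates, allowed to adhere overnight, then exposed 48 h to analogs in DMSO (vehicle <0.2% in controls). TCA-fixed, stained with 0.4% SRB in 1% acetic acid, dye solubilized in 10 mM Tris base, OD 570 nm (ref 620 nm). Mean ± SD of three experiments run in triplicate.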

THP-1 [4] = experiment: Growth inhibition of human THP1 cells at 50 uM after 48 hrs by sulpharhodamine B assay; conditions: THP-1, 48 h, read-out: GI; method in brief: as §2
A549 [5] = experiment: Growth inhibition of human A549 cells at 50 uM after 48 hrs by sulpharhodamine B assay; conditions: A549, 48 h, read-out: GI; method in brief: as §1
OVCAR-5 [6] = experiment: Growth inhibition of human OVCAR5 cells at 50 uM after 48 hrs by sulpharhodamine B assay; conditions: OVCAR-5, 48 h, read-out: GI; method in brief: as §1
HeLa [7] = experiment: Growth inhibition of human HeLa cells at 50 uM after 48 hrs by sulpharhodamine B assay; conditions: read-out: GI; method in brief: as §1
MCF7 [8] = experiment: Growth inhibition of human MCF7 cells at 30 uM after 48 hrs by sulpharhodamine B assay; conditions: MCF7, 48 h, read-out: GI; method in brief: as §1
HEp-2 [9] = experiment: Growth inhibition of human Hep2 cells at 50 uM after 48 hrs by sulpharhodamine B assay; conditions: HEp-2, 48 h, read-out: GI; method in brief: as §1
THP-1 [10] = experiment: Growth inhibition of human THP1 cells at 30 uM after 48 hrs by sulpharhodamine B assay; conditions: THP-1, 48 h, read-out: GI; method in brief: as §2
PC-3 [11] = experiment: Growth inhibition of human PC3 cells at 30 uM after 48 hrs by sulpharhodamine B assay; conditions: PC-3, 48 h, read-out: GI; method in brief: as §2
A549 [12] = experiment: Growth inhibition of human A549 cells at 30 uM after 48 hrs by sulpharhodamine B assay; conditions: A549, 48 h, read-out: GI; method in brief: as §1
IMR-32 [13] = experiment: Growth inhibition of human IMR32 cells at 30 uM after 48 hrs by sulpharhodamine B assay; conditions: IMR-32, 48 h, read-out: GI; method in brief: as §1
HeLa [14] = experiment: Growth inhibition of human HeLa cells at 30 uM after 48 hrs by sulpharhodamine B assay; conditions: read-out: GI; method in brief: as §1
HEp-2 [15] = experiment: Growth inhibition of human Hep2 cells at 30 uM after 48 hrs by sulpharhodamine B assay; conditions: HEp-2, 48 h, read-out: GI; method in brief: as §1
OVCAR-5 [16] = experiment: Growth inhibition of human OVCAR5 cells at 30 uM after 48 hrs by sulpharhodamine B assay; conditions: OVCAR-5, 48 h, read-out: GI; method in brief: as §1

| SMILES | inhibition of growth at 50 µM (MCF7 [1]) | inhibition of growth at 50 µM (IMR-32 [2]) | inhibition of growth at 50 µM (PC-3 [3]) | inhibition of growth at 50 µM (THP-1 [4]) | inhibition of growth at 50 µM (A549 [5]) | inhibition of growth at 50 µM (OVCAR-5 [6]) | inhibition of growth at 50 µM (HeLa [7]) | inhibition of growth at 30 µM (MCF7 [8]) | inhibition of growth at 50 µM (HEp-2 [9]) | inhibition of growth at 30 µM (THP-1 [10]) | inhibition of growth at 30 µM (PC-3 [11]) | inhibition of growth at 30 µM (A549 [12]) | inhibition of growth at 30 µM (IMR-32 [13]) | inhibition of growth at 30 µM (HeLa [14]) | inhibition of growth at 30 µM (HEp-2 [15]) | inhibition of growth at 30 µM (OVCAR-5 [16]) |
| --- | --- | --- | --- | --- | --- | --- | --- | --- | --- | --- | --- | --- | --- | --- | --- | --- |
| CC(C)=CCCC(C)(/C=C/c1ccc(O)cc1)/C=C/c1ccc(O)cc1 | 31% | 30% | 32% | 66% | 33% | 33% | 32% | – | – | – | – | – | – | – | – | – |
| COc1ccc(/C=C/[C@@](C)(/C=C/c2ccc(O)cc2)CCC=C(C)C)cc1CO | 42% | 34% | 39% | 58% | 41% | 38% | 36% | – | – | – | – | – | – | – | – | – |
| COc1ccccc1/C=C/[C@@](C)(/C=C/c1ccc(O)cc1)CCC=C(C)C | 42% | 68% | 46% | 62% | 10% | 38% | 50% | – | – | – | – | – | – | – | – | – |
| C=C[C@@](C)(/C=C/c1ccc(O)cc1)CC/C=C(/C)C=O | 12% | 53% | 51% | 54% | 35% | 22% | 40% | – | – | – | – | – | – | – | – | – |
| C=C[C@@](C)(/C=C/c1ccc(OC(=O)CCCCCCC)cc1)CCC=C(C)C | 12% | 51% | 22% | 62% | 15% | 42% | 53% | – | – | – | – | – | – | – | – | – |
| C=C[C@@](C)(/C=C/c1ccc(O)c([N+](=O)[O-])c1)CCC=C(C)C | 49% | 50% | 52% | 55% | 52% | 55% | 49% | – | – | – | – | – | – | – | – | – |
| COc1ccc(/C=C/[C@@](C)(/C=C/c2ccc(O)cc2)CCC=C(C)C)cc1 | 55% | 6% | 50% | 52% | 40% | 20% | 20% | – | – | – | – | – | – | – | – | – |
| C=C[C@@](C)(/C=C/c1ccc(OC)cc1)CCC=C(C)C | 18% | 30% | 44% | 45% | 12% | 37% | 43% | 37% | 40% | 29% | 31% | 34% | 23% | 28% | 22% | 29% |
| C=C[C@@](C)(/C=C/c1ccc(O)cc1)CCC1OC1(C)C (stereo not given in full) | 33% | 59% | 46% | 52% | 44% | 12% | 32% | – | – | – | – | – | – | – | – | – |
| C=C[C@@](C)(/C=C/c1ccc(O)c(N)c1)CCC=C(C)C | 17% | 39% | 28% | 48% | 41% | 33% | 48% | – | – | – | – | – | – | – | – | – |
| CC[C@](C)(CCCC(C)C)CCc1cc(Br)c(O)c(Br)c1 | 42% | 21% | 50% | 51% | 40% | 8% | 42% | – | – | – | – | – | – | – | – | – |
| C=C[C@@](C)(/C=C/c1ccc(OC(=O)CCCC)cc1)CCC=C(C)C | 25% | 21% | 42% | 15% | 38% | 3% | 23% | – | – | – | – | – | – | – | – | – |
| C=C[C@@](C)(/C=C/c1ccc(OC(=O)CCC)cc1)CCC=C(C)C | 20% | 54% | 38% | 54% | 50% | 41% | 36% | – | – | – | – | – | – | – | – | – |
| C=C[C@@](C)(/C=C/c1ccc(OC(=O)CCCCCCCCC)cc1)CCC=C(C)C | 10% | 52% | 50% | 52% | 48% | 42% | 50% | 12% | 30% | 39% | 27% | 33% | 22% | 24% | 16% | 29% |
| COc1ccc(/C=C/[C@@](C)(/C=C/c2ccc(O)cc2)CCC=C(C)C)cc1C=O | 36% | 35% | 34% | 45% | 32% | 33% | 31% | – | – | – | – | – | – | – | – | – |
| C=C[C@@](C)(/C=C/c1ccc(OC(=O)CC)cc1)CCC=C(C)C | 23% | 63% | 54% | 60% | 42% | 52% | 48% | – | – | – | – | – | – | – | – | – |
| C=C[C@@](C)(/C=C/c1ccc(OC(=O)CCCCC)cc1)CCC=C(C)C | 18% | 19% | 28% | 54% | 58% | 13% | 50% | – | – | – | – | – | – | – | – | – |
| COc1ccc(/C=C/C(C)(/C=C/c2ccc(OC)cc2)CCC=C(C)C)cc1 | 13% | 27% | 29% | 62% | 15% | 25% | 11% | – | – | – | – | – | – | – | – | – |
| CC[C@](C)(CCCC(C)C)CCc1ccc(O)c(I)c1 | 40% | 21% | 8% | 58% | 12% | 11% | 43% | – | – | – | – | – | – | – | – | – |
| CCCOc1ccc(/C=C/[C@@](C)(/C=C/c2ccc(O)cc2)CCC=C(C)C)cc1Cl | 47% | 8% | 7% | 20% | 5% | 12% | 4% | – | – | – | – | – | – | – | – | – |
| CC[C@](C)(CCCC(C)C)CCc1ccc(O)cc1 | 46% | 53% | 40% | 58% | 49% | 43% | 42% | – | – | – | – | – | – | – | – | – |
| CC(C)=CCC[C@@](C)(/C=C/c1ccc(N)cc1)/C=C/c1ccc(O)cc1 | 48% | 28% | 59% | 51% | 57% | 16% | 27% | 28% | 46% | 32% | 15% | 33% | 14% | 5% | 32% | 8% |
| C=C[C@@](C)(/C=C/c1ccc(OC(=O)CCCCCCCCCCCCCCC)cc1)CCC=C(C)C | 24% | 54% | 62% | 62% | 61% | 64% | 51% | – | – | – | – | – | – | – | – | – |
| CC(C)=CCC[C@](C)(/C=C/c1ccc(O)cc1)/C=C/c1ccc(F)cc1 | 28% | 37% | 33% | 60% | 31% | 29% | 43% | – | – | – | – | – | – | – | – | – |
